C8 TRAIL sens: viability loss with TRAIL in NB7+C8 cells, primary screen, TRAIL sensitizer project, cell-based, ATPlite luminescence; inhibition (viability loss, TRAIL sensitization), % at 10 µM; 360,000 tested, 1% active; AID 624354, 2012;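 active = compounds causing at least 50% loss of cell viability in the single-dose screen, relative to plate controls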
PPC-1+TRAIL kill: compounds killing PPC-1 cancer cells with TRAIL present, primary screen, TRAIL potentiator project, ATPLite luminescence, uHTS; PPC-1 cells + TRAIL, ATPLite viability luminescence; cell killing (% activity), % at 4 µM or 5 µM; 220,000 tested, 0.41% active;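 active = cell killing above 50% in the first pass at 4 µM, then a duplicate retest at 5 µM averaging 50% or more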;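 note: plate controls were cells with TRAIL plus DMSO for no effect and medium-only wells lacking cells for full effect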
STAT1 blocker: STAT1 signaling inhibitors, primary screen, cell-based, HTS, luciferase reporter | AID 920, 2007 | inhibition, % at 5.5 µM | NIH 3T3 STAT1-luciferase reporter, IFN-gamma, luminescence | 200,000 tested, 0.35% active;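 active = inhibition above a set limit, the mean inhibition across all tested compounds plus 3 SD, cut at about 34% in these data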;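 note: 0% = IFN-gamma with DMSO and 100% = IFN-gamma with 300 µM nifuroxazide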
STAT3 inh: IL-6 driven STAT3 reporter inhibitors, primary screen, U3A cells, luciferase, luminescence, MLSCN library. IL-6 STAT3-luciferase reporter; host cell line lacks STAT1. inhibition, % at 5.5 µM. 190,000 tested, 0.89% active;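 active = inhibition above the mean inhibition across all screened compounds plus 3 SD, cut at about 44% in these data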;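 note: 0% = DMSO only wells and 100% = 100 µM nifuroxazide control wells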
STAT3 act-1: IL-6 driven STAT3 reporter potentiators, primary screen, U3A cells, luciferase, luminescence, MLSCN library. IL-6 STAT3-luciferase reporter; 100% = signal with IL-6 EC80 alone. activation (% of control), % at 5.6 µM. 190,000 tested, 0.91% active;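 active = activation above the screen-wide mean of compound activation plus 3 SD, cut at about 130% in these data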;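 note: 0% = background luminescence of wells with medium and substrate only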
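Material: STAT3-luciferase reporter U3A cells; Probe or stimulus: IL-6 (33 ng/mL); Incubation: compound pre-incubation 1 h before IL-6, then 6 h stimulation at 37 °C; Technique: luminescence from STAT3-driven luciferase reporter; Evaluation: % activation versus median of IL-6-stimulated wells; Controls: IL-6-only high control.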
STAT3 act-2: STAT3 reporter potentiators, retest of hits, confirmation, U3A cells, luciferase, luminescence | 1,200 tested, 64% active | shares compounds with STAT3 act-1 | AID 1267, 2008 | potentiation (% of control), % at 5.7 µM | IL-6 potentiation; U3A cells lack STAT1; 100 means same as IL-6 alone;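 active = percent activation of the STAT3 luciferase reporter above a set limit taken from the earlier primary screen, cut at about 130% in these data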;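 note: 0% = background signal of medium plus substrate and 100% = median of IL-6 with DMSO wells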
NFkB act STAT3ct: NF-kB reporter activators in human cells, counter-screen for STAT3 activator project. NF-kappaB reporter activation. activation (% of control), % at 5.7 µM. 1,200 tested, 11% active. shares compounds with STAT3 act-1; in the data active = activation above about 120%;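 note: reporter induced by TNF-alpha stimulation; 100% = median of stimulated DMSO wells and 0% = no signal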
STAT1 act: STAT1 reporter activators, IFN-gamma induced, counter-screen for STAT3 activator project, cell-based, NIH 3T3, luciferase luminescence. 1,200 tested, 13% active. AID 1318, 2008. shares compounds with STAT3 act-1. activation (% of control), % at 5.7 µM. NIH 3T3 STAT1-luciferase reporter;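 active = activation above the solvent-only control well mean plus 3 SD, set per screening run, cut at about 120% in these data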;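 note: 100% = IFN-gamma with DMSO median signal so 100% means no change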
* = called active by the depositor; x = no result shown. Compounds with a hit are over-represented: about 1.8% of the library has one in this group of screens.

SMILES	C8 TRAIL sens	PPC-1+TRAIL kill	STAT1 blocker	STAT3 inh	STAT3 act-1	STAT3 act-2	NFkB act STAT3ct	STAT1 act
COC(=O)c1sccc1NC(=O)c1ccc(Cl)s1	1.4	5.0	0.6	-48.4	142.6*	175.6*	120.7*	108.3
Cc1nc(-c2ccc(Cl)cc2)sc1C1(C)CC(c2ccc(C#N)cc2)=NO1 (stereo not given)	-1.8	17.1	x	x	x	x	x	x
CCCn1nc(C(=O)OCC(=O)Nc2ccc(C(N)=O)cc2)c2ccccc2c1=O	-29.1	x	x	x	x	x	x	x
CCOC(=O)Cn1c2c(c(=N)c3c1CCC3)CCC2	2.1	3.2	0.1	0.1	102.2	x	x	x
CSCC[C@H](NC(=O)CCn1nnc2ccccc2c1=O)C(=O)O	-3.1	-19.3	-2.8	-38.7	138.5*	92.3	103.2	98.5
COC(=O)c1ccc(C)c(NC(=O)CCn2[nH]c(=O)ccc2=O)c1	-5.7	x	x	x	x	x	x	x
CC(=O)c1ccc(NC(=S)Nc2cccc(Cl)c2C)cc1	-3.1	24.5	-3.5	34.7	75.2	x	x	x
O=C1c2ccccc2C(=O)N1CCC1=CCCCC1	-5.5	4.9	-22.7	-41.2	141.5*	120.9	122.4*	131.5*
O=[N+]([O-])c1ccc(S(=O)(=O)N/N=C/c2ccsc2)cc1	0.5	x	x	x	x	x	x	x
Cc1cc(NC(=O)CSc2nc(-c3cccs3)cc(C(F)(F)F)n2)no1	-2.5	-2.7	0.0	3.6	100.1	x	x	x
CCOc1cc(N2CCOCC2)c(OCC)cc1NC(=O)COc1ncnc2ccccc12	0.3	11.2	-6.0	-50.3	151.2*	154.4*	107.1	104.2
COc1ccc(-c2cc(C(=O)N3CCCC3)c3ccccc3n2)cc1	34.0	x	x	x	x	x	x	x
CC(C)(C)OC(=O)N/N=C/c1c[nH]c2ccccc12	17.3	-6.9	-18.8	-50.4	139.3*	126.0	118.6	120.0
COC(=O)c1c(NC(=O)c2ccc(Br)s2)sc2c1CCC2	-2.5	17.3	-3.8	-43.3	136.6*	122.9	105.2	98.2
CCOC(=O)C1=C(C)NC(C)=C(C(=O)OCC)C1c1cc2ccc(C)cc2[nH]c1=O	-14.8	6.8	7.6	-46.0	143.1*	129.2	91.5	98.6
CCOC(=O)C1CCN(Cc2cccc(OCc3ccccc3)c2)CC1	16.7	x	x	x	x	x	x	x
c1ccc(-c2cc3nccc(-c4ccccn4)n3n2)cc1	22.7	-9.1	-66.8	-2.8	107.5	x	x	x
CCOc1ccccc1C(=O)Nn1c(C2CCC2)nc2ccccc2c1=O	16.2	4.2	-2.9	-70.0	162.0*	158.3*	98.2	99.2
Cc1cc(Br)ccc1-n1[nH]c(C)c(C=Nc2cccc3nsnc23)c1=O	-16.7	11.1	-9.7	-45.2	137.5*	133.3*	100.9	98.8
Oc1ccccc1-c1nc(N2CCN(Cc3ccccc3)CC2)c2ccccc2n1	8.8	-2.5	1.8	-52.0	145.8*	141.2*	103.8	101.3
Cc1cccc(C2c3[nH]c4ccccc4c3CCN2C(=O)c2nn(C)c(=O)c3ccccc23)n1 (stereo not given)	6.6	2.2	0.9	-37.8	137.3*	132.0	105.5	93.9
Cc1cc(S(=O)(=O)N2CCCCC2)ccc1OCC(=O)Nc1ccccc1	16.4	x	x	x	x	x	x	x
CCOc1ccc(CN2CCN(Cc3cc4ccccc4[nH]3)CC2CCO)cc1 (stereo not given)	4.7	8.5	14.5	-42.2	143.1*	191.2*	112.5	108.9
Cn1nnnc1SCc1nc2ccccc2s1	17.9	-7.7	-12.2	-43.3	139.2*	139.4*	114.9	124.3*
CCOc1ccc(NC(=O)C(CC(=O)O)Cc2ccccc2)cc1 (stereo not given)	5.6	5.1	-1.0	3.4	97.1	x	x	x
SMILES	C8 TRAIL sens	PPC-1+TRAIL kill	STAT1 blocker	STAT3 inh	STAT3 act-1	STAT3 act-2	NFkB act STAT3ct	STAT1 act
CC(=O)n1cc(Nc2ccccc2C(=O)O)c2ccccc21	1.4	-0.5	13.6	-60.3	155.6*	161.9*	107.5	110.7
O=C(NCCC(=O)N1CCN(c2ncccn2)CC1)c1ccccc1	-4.0	20.0	-12.1	-41.7	139.5*	101.7	104.6	99.3
COc1ccccc1N=Cc1c(C)[nH]n(-c2ccc(C)cc2C)c1=O	-1.3	19.4	-12.4	-1.6	103.4	x	x	x
O=C(O)C1C2CCC(CC2)C1C(=O)N1CCN(Cc2ccc(F)cc2)CC1 (stereo not given)	-7.1	x	x	x	x	x	x	x
Cn1nnnc1SCc1cccc2ccccc12	4.5	14.6	-11.2	4.8	103.5	x	x	x
Cc1[nH]c2ccccc2c1C1(O)C(=O)N(C(C)C)c2ccccc21 (stereo not given)	0.9	26.2	2.1	-38.4	137.1*	120.5	105.8	101.5
CC1CCN(C(=O)c2ccc3c(c2NCCO)C(=O)c2ccccc2C3=O)CC1	0.5	4.8	3.6	-3.3	103.0	x	x	x
CCOC(=O)Cc1nnc(NC(=O)C(CC)Sc2nnc3c4ccccc4n(C)c3n2)s1 (stereo not given)	1.0	-5.9	11.6	-38.6	136.8*	158.3*	102.3	98.0
O=Cc1cc2ccccc2nc1SCc1ccc(Cl)cc1	3.8	-32.2	-11.7	-65.4	160.6*	129.9	101.5	101.5
COc1ccccc1CNC(=O)CN1C(=O)NC2(CCCCCCC2)C1=O	-4.0	x	x	x	x	x	x	x
COc1ccc(C(=O)c2sc(Nc3ccccc3)c(C(=O)Nc3ccc(OC)c(OC)c3)c2N)cc1	-10.9	-1.9	6.5	22.6	81.4	x	x	x
COc1cc(C(=O)N/N=C/C2CC=CCC2)cc(OC)c1OC (stereo not given)	-9.7	16.3	-11.3	-59.5	144.1*	98.6	103.5	96.7
CCOC(=O)Cc1csc(NC(=S)NC(=O)c2ccccc2)n1	34.9	-2.8	3.7	7.5	96.5	x	x	x
Cn1cnc2nc[nH]c2c1=S	-9.4	x	x	x	x	x	x	x
CC(C)OC(=O)c1cccnc1SCc1cc(=O)n2ccccc2n1	10.1	-3.6	3.4	-47.7	144.2*	126.8	105.3	103.9
Cc1cc(C)n(-c2nnc3n2N=C(c2c[nH]c4ccccc24)CS3)n1	-2.1	-19.0	6.0	-65.0	157.6*	154.0*	104.6	100.6
COC(=O)c1sccc1NC(=O)c1ccc(C)s1	-10.3	26.6	-2.5	-64.5	157.7*	127.8	95.7	98.4
CCOC(=O)c1c(C)oc2c1c1c(c3ccccc32)OCN(Cc2ccccn2)C1	13.2	-9.0	-7.4	-62.7	150.3*	126.2	98.6	93.4
CCOc1ccc(C=Nc2cccc3ncccc23)cc1	1.7	29.0	6.1	-59.3	148.9*	147.8*	102.4	119.4
Cc1cc(/C=N/n2cnnc2)c(O)c([N+](=O)[O-])c1	8.6	18.1	-0.3	-42.6	138.5*	149.3*	98.5	95.2

Screening data deposited in PubChem by several laboratories.
